Experimental data collected from several papers.
Each line is one published result; the experiments were not run side by side.
Target: Serine/threonine-protein kinase DCLK1 (DCLK1, Homo sapiens, UniProt O15075)
One construct used (O15075 1-740): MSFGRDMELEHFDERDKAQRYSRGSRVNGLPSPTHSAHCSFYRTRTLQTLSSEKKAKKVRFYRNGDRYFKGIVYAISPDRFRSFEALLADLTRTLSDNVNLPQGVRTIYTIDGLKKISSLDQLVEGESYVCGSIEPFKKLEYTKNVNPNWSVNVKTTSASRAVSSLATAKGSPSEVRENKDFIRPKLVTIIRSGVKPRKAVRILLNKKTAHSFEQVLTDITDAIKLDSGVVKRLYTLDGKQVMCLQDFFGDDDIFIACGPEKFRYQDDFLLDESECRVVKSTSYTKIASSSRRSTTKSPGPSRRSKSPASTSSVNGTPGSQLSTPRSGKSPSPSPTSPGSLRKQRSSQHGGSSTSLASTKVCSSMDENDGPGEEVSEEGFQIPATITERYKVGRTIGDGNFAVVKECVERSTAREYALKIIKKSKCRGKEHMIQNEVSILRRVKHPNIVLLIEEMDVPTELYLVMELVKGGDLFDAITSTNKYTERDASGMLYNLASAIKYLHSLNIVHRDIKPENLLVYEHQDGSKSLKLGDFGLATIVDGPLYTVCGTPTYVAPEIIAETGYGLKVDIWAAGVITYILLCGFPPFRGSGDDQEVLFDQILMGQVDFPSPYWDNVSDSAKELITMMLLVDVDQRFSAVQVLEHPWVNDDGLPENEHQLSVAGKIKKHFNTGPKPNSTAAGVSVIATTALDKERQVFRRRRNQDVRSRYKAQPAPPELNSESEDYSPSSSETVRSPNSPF

| Compound | read-out | method | concentration | remaining binding [%] |
| --- | --- | --- | --- | --- |
| CNCc1ccccc1-c1csc([C@H](C)Nc2nc(C)nc3cc(OC)c(OC)cc23)c1 | cell-free assay | competition with immobilised ligand | 1 µM | 87 |
| N#Cc1ccccc1CSc1nnc2c(n1)[nH]c1ccccc12 | binding | competition with immobilised ligand | 10 µM | 100 |
| Cc1noc([C@H]2C[C@@H](c3ccc(C(F)(F)F)cc3)CN(C(=O)N3CCS(=O)(=O)C3)C2)n1 | cell-free assay | competition with immobilised ligand | 1 µM | 75 |
| Nc1ncc2c(n1)-c1c([nH]c3ccc(C#CC4CC4)cc13)CCCC2 | binding | competition with immobilised ligand | 1 µM | 100 |
| O=C(NCC1CCOCC1)c1n[nH]cc1NC(=O)c1c(F)cccc1F | binding | competition with immobilised ligand | 1 µM | 75 |
| C[C@H]1CCN(c2nccc(-c3cnn4ncccc34)n2)C1 | binding | competition with immobilised ligand | 1 µM | 85 |
| O=C(NCCCN1CCOCC1)c1ccc(Nc2nccc(-c3cc4ccccc4s3)n2)cc1 | binding | competition with immobilised ligand | 1 µM | 88 |
| COc1ncc2cc3ccccc3nc2c1C#N | cell-free assay | competition with immobilised ligand | 5 µM | 98 |
| c1cnn2ncc(-c3ccnc(N4CCC45COC5)n3)c2c1 | binding | competition with immobilised ligand | 1 µM | 82 |
| O=C(c1ccc(Nc2ncc(Cl)c(-c3cc4ccccc4s3)n2)cc1)N1CCC(N2CCCC2)CC1 | binding | competition with immobilised ligand | 1 µM | 100 |
| CNC(=O)[C@@H]1CC[C@@H](n2c(-c3ccc4cnccc4c3)nc3ccc(C(=O)NCc4cccc(C(N)=O)c4)cc32)C1 | binding | competition with immobilised ligand | 1 µM | 85 |
| Nc1c(C(=O)NCc2ccc(C(=O)NCCCC3CCCCC3)cc2)cnn1-c1ccccc1 | cell-free assay | competition with immobilised ligand | 0.1 µM | 100 |
| O=C(c1ccc(Nc2nccc(-c3cc4ccccc4s3)n2)cc1)N1CCC(N2CCCC2)CC1 | binding | competition with immobilised ligand | 1 µM | 86 |
| FC(F)(F)Oc1cccc(-c2cnc3ccc(-c4ccncc4)nn23)c1 | cell-free assay | competition with immobilised ligand | 5 µM | 69 |
| O=C(N1CCS(=O)(=O)CC1)N1C[C@H](c2ccc(OC(F)(F)F)cc2)C[C@H](c2nc(C3CC3)no2)C1 | cell-free assay | competition with immobilised ligand | 1 µM | 100 |
| C[C@@H]1CN(c2ccc3ncc(-c4ccc5[nH]nc(C6CC6)c5c4)n3n2)C[C@H](C)O1 | binding | competition with immobilised ligand | 50 nM | 84 |
| CC1=C(C#N)C(c2ccc3c(c2)c(NC(=O)c2ccccc2C)nn3C)C(C#N)=C(C)N1 | cell-free assay | competition with immobilised ligand | 1 µM | 79 |
| COc1cnc(Nc2cccc(S(N)(=O)=O)c2)nc1N1CCN(c2ccccc2)C(=O)C1 | binding | competition with immobilised ligand | 1 µM | 83 |
| CN(C)c1ncc(F)c(-c2cnn3ncccc23)n1 | binding | competition with immobilised ligand | 1 µM | 61 |
| COc1cc(C(=O)N2CCC(N3CCN(C)CC3)CC2)ccc1Nc1ncc2c(n1)N(C)c1ccccc1C(=O)N2C | binding | competition with immobilised ligand | 10 µM | 4.2 |
| Cn1nc(C(=O)NCc2ccc(C(=O)O)cc2)cc1-c1ccc2[nH]ccc2c1 | cell-free assay | competition with immobilised ligand | 0.1 µM | 88 |
| N[C@H]1CCN(c2nccc(-c3cnn4ncccc34)n2)C1 | binding | competition with immobilised ligand | 1 µM | 83 |
| CCC(=N\O)/C(C)=C/c1ccc(F)cc1 | cell-free assay | competition with immobilised ligand | 1 µM | 93 |
| CN(c1nccc(-c2cnn3ncccc23)n1)C1CC1 | binding |  | 1 µM | 85 |
| COCCOc1nc(-c2ccc(Cl)nc2)nc2c1CN(C(=O)c1ncn3ccccc13)CC2 | cell-free assay | competition with immobilised ligand | 0.1 µM | 100 |
| CC1CCCN1c1nccc(-c2cnn3ncccc23)n1 (centres unmarked) | binding | competition with immobilised ligand | 1 µM | 87 |
